Data set [1] can be described thus: Plasma clearance in rhesus monkey at 3 mg/kg, iv and 10 mg/kg, po. The data set is classed as ADME, organism-based, Macaca mulatta. The essentials:
(§1)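 Rhesus pharmacokinetics: 3 mg/kg iv and 10 mg/kg po, HCl salt. Clp, t1/2, Vdss, Cmax, AUC, oral t1/2 and %F reported.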

Data set [2] in a line: Half life in rhesus monkey at 3 mg/kg, iv and 10 mg/kg, po. To be noted: in vivo. In kind it is ADME, organism-based, Macaca mulatta. The essentials: as §1
Data set [3] in a line: Volume of distribution at steady state in rhesus monkey at 3 mg/kg, iv and 10 mg/kg, po. The settings on record: in vivo, read-out: Vdss. The data set is classed as ADME, organism-based, Macaca mulatta. The essentials: as §1
Data set [4] is described as follows: Cmax in rhesus monkey at 3 mg/kg, iv and 10 mg/kg, po. In kind it is ADME, organism-based, Macaca mulatta. To be noted: in vivo. An outline of the steps:
as §1

The nature of data set [5]: AUC in rhesus monkey at 3 mg/kg, iv and 10 mg/kg, po. In kind it is ADME, organism-based, Macaca mulatta. The settings on record: plasma. The essentials: as §1
Data set [6] can be described thus: Half life in rhesus monkey at 10 mg/kg, po. In kind it is ADME, organism-based, Macaca mulatta. More on the design: dose 10 mg/kg, route oral. The settings on record: in vivo.
A short description of data set [7]: Bioavailability in rhesus monkey at 3 mg/kg, iv and 10 mg/kg, po. In kind it is ADME, organism-based, Macaca mulatta. To be noted: in vivo. The essentials:
as §1

Data set [8] can be described thus: Cmax in mouse at 3 mg/kg, iv and 10 mg/kg, po. To be noted: in vivo. In kind it is ADME, organism-based.
A short description of data set [9]: AUC in mouse at 3 mg/kg, iv and 10 mg/kg, po. To be noted: plasma. In kind it is ADME, organism-based.
Data set [10] can be described thus: Half life in mouse at 10 mg/kg, po. In kind it is ADME, organism-based. More on the design: dose 10 mg/kg, route oral. The settings on record: in vivo.
Data set [11] deals with Nitric oxide synthase, inducible (Homo sapiens, UniProt P35228). Put plainly: Inhibition of human iNOS expressed in HEK293 cells assessed as inhibition of nitric oxide production after 18 hrs using 2,3-diaminonaphthalene by fluorescence assay. The data set is classed as cell-based. The essentials: (§2)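 HEK293 cells grown to ~70% confluence in DMEM/10% FBS with pen/strep, transiently transfected with 10 μg human or murine iNOS plasmid plus Fugene 6 for 4 h at 37 °C, 10% CO2. Cells replated at 5e5 cells/mL and dosed with compound at once; 1400W (100 μM final) as positive control. After 18 h, DAN (10 μg/mL final) in HCl (0.1 N final) added for 20 min at room temperature. Fluorescence read after NaOH (0.12 N final).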
Chain of Nitric oxide synthase, inducible (Homo sapiens, UniProt P35228) (P35228 whole entry): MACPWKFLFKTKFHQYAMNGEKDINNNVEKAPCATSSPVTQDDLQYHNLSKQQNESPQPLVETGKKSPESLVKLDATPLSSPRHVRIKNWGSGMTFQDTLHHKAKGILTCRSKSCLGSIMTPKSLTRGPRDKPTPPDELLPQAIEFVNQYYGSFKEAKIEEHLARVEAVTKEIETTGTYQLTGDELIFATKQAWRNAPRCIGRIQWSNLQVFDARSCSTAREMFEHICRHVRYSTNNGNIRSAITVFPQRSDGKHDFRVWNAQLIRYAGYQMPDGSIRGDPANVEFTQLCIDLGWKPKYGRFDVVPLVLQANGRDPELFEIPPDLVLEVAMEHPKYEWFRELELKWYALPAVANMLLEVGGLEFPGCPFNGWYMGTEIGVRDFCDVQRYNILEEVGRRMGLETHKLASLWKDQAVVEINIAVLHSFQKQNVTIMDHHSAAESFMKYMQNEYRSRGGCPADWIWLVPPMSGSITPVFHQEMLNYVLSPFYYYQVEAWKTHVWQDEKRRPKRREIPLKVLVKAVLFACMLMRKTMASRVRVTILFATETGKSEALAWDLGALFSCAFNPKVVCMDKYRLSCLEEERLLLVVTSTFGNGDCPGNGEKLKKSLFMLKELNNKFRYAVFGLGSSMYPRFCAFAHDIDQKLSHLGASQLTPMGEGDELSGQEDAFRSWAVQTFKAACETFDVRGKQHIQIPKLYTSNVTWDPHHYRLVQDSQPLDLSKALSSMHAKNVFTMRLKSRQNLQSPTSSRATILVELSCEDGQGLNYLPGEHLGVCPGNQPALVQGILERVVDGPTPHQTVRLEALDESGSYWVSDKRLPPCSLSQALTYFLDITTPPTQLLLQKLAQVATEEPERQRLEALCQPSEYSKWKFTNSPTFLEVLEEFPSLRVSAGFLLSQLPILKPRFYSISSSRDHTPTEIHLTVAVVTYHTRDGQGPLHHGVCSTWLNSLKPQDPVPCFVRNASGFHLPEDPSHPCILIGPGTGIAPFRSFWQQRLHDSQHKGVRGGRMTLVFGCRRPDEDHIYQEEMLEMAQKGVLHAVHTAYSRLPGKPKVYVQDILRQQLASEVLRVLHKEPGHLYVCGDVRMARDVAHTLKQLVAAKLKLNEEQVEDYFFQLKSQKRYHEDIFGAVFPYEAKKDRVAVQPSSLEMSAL

For the next data set, the target named is Nitric oxide synthase 1 (Homo sapiens, UniProt P29475). Put plainly: Inhibition of human nNOS expressed in HEK293 cells assessed as inhibition ionomycin induced nitric oxide production incubated for 24 hrs measured after 18 hrs of ionomycin challenge using 2,3-diaminonaphthalene by fluorescence assay. In kind it is cell-based. The essentials:
(§3)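 HEK293 cells transfected for 4 h at 37 °C with human nNOS (10 μg) or human eNOS (15 μg) plasmid (Fugene 6, 3:1). Cells replated at 5e5 cells/mL and dosed with compound at once; SEITU (100 μM final) as positive control. After 24 h, cells activated with A23187 (83 nM final) for eNOS or ionomycin (30 μM final) for nNOS. NO read 18 h later as nitrite-DAN fluorescence.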

In a further data set the target is T1, Nitric oxide synthase 3 (Homo sapiens, UniProt P29474).
T1 sequence (P29474 whole entry): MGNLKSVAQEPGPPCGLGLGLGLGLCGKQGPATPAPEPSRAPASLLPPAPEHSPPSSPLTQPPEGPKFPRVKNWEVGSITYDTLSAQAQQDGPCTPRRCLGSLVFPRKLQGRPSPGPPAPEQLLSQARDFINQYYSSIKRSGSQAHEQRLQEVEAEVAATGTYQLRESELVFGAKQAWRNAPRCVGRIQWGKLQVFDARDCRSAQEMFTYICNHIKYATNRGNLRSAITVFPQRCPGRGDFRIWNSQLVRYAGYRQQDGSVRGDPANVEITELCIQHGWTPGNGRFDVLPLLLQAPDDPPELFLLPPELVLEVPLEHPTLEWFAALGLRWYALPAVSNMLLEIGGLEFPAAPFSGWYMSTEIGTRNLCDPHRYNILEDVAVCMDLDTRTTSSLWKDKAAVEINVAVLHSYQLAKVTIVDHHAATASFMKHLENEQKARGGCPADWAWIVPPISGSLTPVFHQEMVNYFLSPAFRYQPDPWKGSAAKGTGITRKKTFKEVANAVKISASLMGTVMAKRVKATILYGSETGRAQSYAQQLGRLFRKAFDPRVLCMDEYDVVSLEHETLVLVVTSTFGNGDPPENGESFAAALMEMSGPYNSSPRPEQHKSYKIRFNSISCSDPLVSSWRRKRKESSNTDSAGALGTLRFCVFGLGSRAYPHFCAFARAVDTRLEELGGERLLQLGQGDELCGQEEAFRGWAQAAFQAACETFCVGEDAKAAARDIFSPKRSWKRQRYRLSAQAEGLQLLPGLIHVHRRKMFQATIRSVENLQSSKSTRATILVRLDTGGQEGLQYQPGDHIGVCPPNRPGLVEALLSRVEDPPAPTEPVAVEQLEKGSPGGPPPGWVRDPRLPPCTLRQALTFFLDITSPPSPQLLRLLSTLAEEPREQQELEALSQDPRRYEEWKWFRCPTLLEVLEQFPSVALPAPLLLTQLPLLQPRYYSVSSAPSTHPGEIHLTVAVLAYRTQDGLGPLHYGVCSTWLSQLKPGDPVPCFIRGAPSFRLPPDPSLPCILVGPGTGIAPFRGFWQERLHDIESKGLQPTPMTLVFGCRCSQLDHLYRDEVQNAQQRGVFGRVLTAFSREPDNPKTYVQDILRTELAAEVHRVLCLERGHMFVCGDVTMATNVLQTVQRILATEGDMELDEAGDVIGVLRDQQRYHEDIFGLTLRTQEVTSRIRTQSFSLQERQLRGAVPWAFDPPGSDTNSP
Description: Inhibition of human eNOS expressed in HEK293 cells assessed as inhibition A23187 induced nitric oxide production incubated for 24 hrs measured after 18 hrs of […] challenge using 2,3-diaminonaphthalene by fluorescence assay. In kind it is cell-based. The essentials:
as §3

In another data set the test system is Liver. Put plainly: Half life in mouse liver microsomes assessed as formation of oxidation product and glucuronide conjugate. The data set is classed as ADME, Microsome. An outline of the steps: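 Mouse liver microsomes run under combined phase I oxidation and phase II glucuronide conjugation; half-life reported in minutes.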
For data set [12], the species on record is Homo sapiens. Put plainly: Ratio of IC50 for human eNOS to EC50 for human iNOS.
The species named for data set [13] is Homo sapiens. Put plainly: Ratio of IC50 for human nNOS to EC50 for human iNOS.
The target of data set [14] is T2, Nitric oxide synthase 3 (Homo sapiens) (UniProt P29474).
T2 sequence (whole entry): T1 sequence (P29474 whole entry)
Put plainly: Inhibition of human eNOS expressed in HEK293 cells assessed as inhibition A23187 induced nitric oxide production at 100 uM incubated for 24 hrs measured after 18 hrs of […] challenge using 2,3-diaminonaphthalene by fluorescence assay. The data set is classed as cell-based.

Data set [15] has as its target T3, Nitric oxide synthase, inducible (Mus musculus, UniProt P29477).
T3 sequence (P29477 whole entry): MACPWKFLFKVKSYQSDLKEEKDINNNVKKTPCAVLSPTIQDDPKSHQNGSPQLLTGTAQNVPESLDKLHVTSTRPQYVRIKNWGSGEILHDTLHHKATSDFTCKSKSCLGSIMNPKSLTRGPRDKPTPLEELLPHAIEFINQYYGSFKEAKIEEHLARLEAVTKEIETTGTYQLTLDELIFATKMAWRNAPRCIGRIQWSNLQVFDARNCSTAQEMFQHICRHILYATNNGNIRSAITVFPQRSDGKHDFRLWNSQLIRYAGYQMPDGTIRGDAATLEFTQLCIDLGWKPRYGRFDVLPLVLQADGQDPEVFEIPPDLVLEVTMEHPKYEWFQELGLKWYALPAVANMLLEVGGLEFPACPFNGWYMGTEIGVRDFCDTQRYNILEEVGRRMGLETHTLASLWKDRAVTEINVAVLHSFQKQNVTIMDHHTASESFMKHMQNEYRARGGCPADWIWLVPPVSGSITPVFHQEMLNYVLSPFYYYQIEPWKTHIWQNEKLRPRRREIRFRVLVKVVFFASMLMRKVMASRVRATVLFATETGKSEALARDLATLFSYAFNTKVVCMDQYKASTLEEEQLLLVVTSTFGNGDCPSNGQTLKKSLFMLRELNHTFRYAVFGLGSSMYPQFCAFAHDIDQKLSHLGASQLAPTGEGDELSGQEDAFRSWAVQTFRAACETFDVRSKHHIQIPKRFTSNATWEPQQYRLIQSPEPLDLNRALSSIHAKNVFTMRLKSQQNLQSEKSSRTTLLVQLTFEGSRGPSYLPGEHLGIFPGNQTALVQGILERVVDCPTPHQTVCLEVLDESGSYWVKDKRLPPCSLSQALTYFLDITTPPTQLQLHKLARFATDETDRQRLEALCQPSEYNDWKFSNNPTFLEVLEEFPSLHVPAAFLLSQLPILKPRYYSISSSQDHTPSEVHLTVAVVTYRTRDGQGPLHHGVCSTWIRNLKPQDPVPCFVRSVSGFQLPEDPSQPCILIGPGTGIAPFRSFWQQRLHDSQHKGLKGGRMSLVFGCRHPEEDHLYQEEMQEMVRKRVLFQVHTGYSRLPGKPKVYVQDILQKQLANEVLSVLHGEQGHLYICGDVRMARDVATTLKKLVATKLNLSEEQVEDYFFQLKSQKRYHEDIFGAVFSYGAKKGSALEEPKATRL
Put plainly: Inhibition of mouse iNOS expressed in HEK293 cells assessed as inhibition of nitric oxide production after 18 hrs using 2,3-diaminonaphthalene by fluorescence assay. The data set is classed as cell-based. The essentials:
as §2

Another data set concerns Mus musculus. Put plainly: Inhibition of LPS-induced iNOS activation in BALB/c mouse assessed as plasma nitrate levels at 30 mg/kg administered via oral gavage before LPS challenge measured after 6 to 8 hrs using 2,3-diaminonaphthalene by fluorescence assay relative to control. The data set is classed as functional. An outline of the steps: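 Male BALB/c mice dosed by oral gavage (90% PEG/5% Tween 80/5% PVP + 0.5% w/v CMC) immediately before LPS (10 mg/kg ip in 0.9% NaCl). Mice killed at 6 h. EDTA plasma analysed for nitrate and drug levels; nitrite measured by DAN fluorescence.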

A short description of data set [16]: Plasma clearance in mouse at 3 mg/kg, iv and 10 mg/kg, po. The data set is classed as ADME, organism-based.
The nature of data set [17]: Volume of distribution at steady state in mouse at 3 mg/kg, iv and 10 mg/kg, po. To be noted: in vivo, read-out: Vdss. In kind it is ADME, organism-based.
A short description of data set [18]: Oral bioavailability in mouse at 10 mg/kg. The data set is classed as ADME, organism-based. To be noted: in vivo.
Data set [19] is described as follows: Half life in mouse at 3 mg/kg, iv and 10 mg/kg, po. To be noted: in vivo.

pEC50: −log10 of the molar value.

Chain of Nitric oxide synthase 1 (P29475 whole entry): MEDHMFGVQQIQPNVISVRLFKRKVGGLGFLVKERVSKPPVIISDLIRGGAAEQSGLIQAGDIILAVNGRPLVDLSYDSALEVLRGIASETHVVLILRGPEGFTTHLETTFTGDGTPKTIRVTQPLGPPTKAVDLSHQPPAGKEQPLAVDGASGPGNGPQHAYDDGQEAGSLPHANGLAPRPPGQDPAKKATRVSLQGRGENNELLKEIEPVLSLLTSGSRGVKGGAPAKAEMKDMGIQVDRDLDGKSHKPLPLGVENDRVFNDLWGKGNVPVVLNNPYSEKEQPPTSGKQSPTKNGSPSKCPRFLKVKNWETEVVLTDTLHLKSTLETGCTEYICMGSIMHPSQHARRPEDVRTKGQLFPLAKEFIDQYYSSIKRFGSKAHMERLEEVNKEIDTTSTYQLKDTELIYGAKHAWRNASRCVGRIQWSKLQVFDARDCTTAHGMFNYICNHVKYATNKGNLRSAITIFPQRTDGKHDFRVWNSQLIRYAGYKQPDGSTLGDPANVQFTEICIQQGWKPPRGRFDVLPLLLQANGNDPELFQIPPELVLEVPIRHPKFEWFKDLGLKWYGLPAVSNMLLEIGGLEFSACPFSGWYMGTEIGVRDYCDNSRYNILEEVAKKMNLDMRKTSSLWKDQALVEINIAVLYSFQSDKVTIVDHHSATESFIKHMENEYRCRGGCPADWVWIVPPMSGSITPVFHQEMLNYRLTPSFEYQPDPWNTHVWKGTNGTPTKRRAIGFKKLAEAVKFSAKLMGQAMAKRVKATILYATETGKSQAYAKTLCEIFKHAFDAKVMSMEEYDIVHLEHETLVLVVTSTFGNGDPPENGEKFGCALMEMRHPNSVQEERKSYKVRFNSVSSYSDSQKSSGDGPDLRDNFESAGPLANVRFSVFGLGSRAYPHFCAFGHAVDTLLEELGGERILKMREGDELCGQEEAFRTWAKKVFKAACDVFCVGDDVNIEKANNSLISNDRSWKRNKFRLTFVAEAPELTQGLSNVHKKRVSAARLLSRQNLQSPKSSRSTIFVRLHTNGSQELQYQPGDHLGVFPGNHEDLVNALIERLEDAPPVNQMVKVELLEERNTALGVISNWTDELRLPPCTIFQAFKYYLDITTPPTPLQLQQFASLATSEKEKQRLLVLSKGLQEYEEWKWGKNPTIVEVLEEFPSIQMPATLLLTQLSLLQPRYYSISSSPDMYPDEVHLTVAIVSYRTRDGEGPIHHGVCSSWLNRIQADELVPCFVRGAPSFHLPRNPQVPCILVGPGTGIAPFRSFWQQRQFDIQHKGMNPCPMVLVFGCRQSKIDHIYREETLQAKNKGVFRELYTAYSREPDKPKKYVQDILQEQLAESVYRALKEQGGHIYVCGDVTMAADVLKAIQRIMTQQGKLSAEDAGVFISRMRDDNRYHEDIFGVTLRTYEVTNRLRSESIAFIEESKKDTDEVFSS

For the compound `Cl.O=c1cc(Cn2c(C3CCC3)nc3nccnc32)c2cccc(F)c2[nH]1`, in data set [1], the clearance came to 4.3 mL/min/kg. For the same compound, the half-life was 6.8 h in data set [2] and 10 h in data set [6]. In addition, the Vd in [3] was found to be 1.2 L/kg. The compound also registered a Cmax in data set [4] of 1800 ng/mL. Moreover, the area under the curve (AUC) in data set [5] came to 23000 ng·h/mL. The compound further displayed a bioavailability in [7] of 93%.

Take `CN(C)c1ccnc2c1nc(C1CCC1)n2Cc1cc(=O)[nH]c2c(F)c(F)ccc12`: the highest level in data set [8] (Cmax) was 400 ng/mL. Further, the AUC in data set [9] was 700 ng·h/mL. The half-life in [10] was 1.4 h. In addition, the pEC50 in data set [11] was 6.77; at Nitric oxide synthase 1, 6.00; on Nitric oxide synthase 3 it was under 4.00; in data set [15], 5.74. Besides, in the data set on Liver, the t1/2 is 0.13 h. Besides, the Ratio EC50 was over 590 in the data set listed under Homo sapiens [12] and 5.9 in the data set filed under Homo sapiens [13]. Moreover, the inhibition in [14] is under 50%. Further, the inhibition in vivo at 30 mg/kg in the data set with Mus musculus amounted to 30%.

Regarding `Cl.O=c1cc(Cn2c(C3CC(F)(F)C3)nc3nccnc32)c2cccc(F)c2[nH]1`, the clearance in data set [1] was 8.6 mL/min/kg. The half-life in data set [2] was 6.6 h; in [6] it was 6.1 h. For the same compound, the Vd in [3] came out at 1.8 L/kg. Also, in data set [4], the highest concentration (Cmax) is 3400 ng/mL. Further, the AUC in data set [5] stood at 21000 ng·h/mL. Moreover, in data set [7], the bioavailability was found to be 100%.

`Cc1ncsc1-c1nc2ccccc2n1Cc1cc(=O)[nH]c2c(F)c(F)ccc12` showed a clearance in [16] of 12 mL/min/kg. Besides, in [17], the Vd was found to be 1.2 L/kg. Further, the Cmax in data set [8] is 3800 ng/mL. This compound also showed an AUC in data set [9] of 5670 ng·h/mL. The half-life in data set [10] was 3.1 h; in data set [19], 2.3 h. This compound yielded a bioavailability in [18] of 39%. In addition, the pEC50 is 5.74 in [11], 5.82 at Nitric oxide synthase 1, 5.17 at Nitric oxide synthase 3 and 4.99 in data set [15]. In the data set with Liver, the t1/2 was 1.63 h. Further, the Ratio EC50 worked out at 3.8 in the data set filed under Homo sapiens [12] and 0.8 in the data set filed under Homo sapiens [13]. Moreover, the inhibition in vivo at 30 mg/kg in the data set on Mus musculus was determined as 30%.
